Assay results from different studies.
SLC2A9: Solute carrier family 2, facilitated glucose transporter member 9 (SLC2A9, Homo sapiens, UniProt Q9NRM0)

O=C(c1ccc(OCCN2CCCCC2)cc1)c1c(-c2ccc(O)cc2)sc2cc(O)ccc12
Kd (Protein disulfide-isomerase (P4HB, Homo sapiens, UniProt P07237); binding, SPR): 0.0297 µM

Cn1c(=O)c2c(ncn2C)n(C)c1=O
IC50 (SLC2A9; transporter uptake, inhibitor, radiometric; oocytes): > 1000 µM

COc1ccc(C[C@H]2COC(=O)[C@@H]2Cc2ccc(OCC(=O)Nc3ccc(C(=O)Nc4ccccc4N)cc3)c(OC)c2)cc1OC
IC50 (Histone deacetylase 4 (HDAC4, Homo sapiens, UniProt P56524); enzyme activity, inhibitor): > 10 µM

CCCCCCCc1cc(O)cc(=O)o1
IC50 (Aldo-keto reductase family 1 member C3 (AKR1C3, Homo sapiens, UniProt P42330); enzyme activity, inhibitor): 10.6 µM

Cc1ccc2oc(=O)cc(NCCO)c2c1
IC50 (Alpha-1B adrenergic receptor (Adra1b, Rattus norvegicus, UniProt P15823); calcium signal, antagonist): 178 µM

N[C@@H](Cc1ccccc1)C(=O)O
IC50 (Alkaline phosphatase, placental type (Homo sapiens, UniProt P05187); enzyme activity, inhibitor): 82.6 µM

CCOC(=O)/C=C/C(=O)[C@H](CC(C)C)NC(=O)[C@H](Cc1ccccc1)NC(=O)[C@H](Cc1ccccc1)N=[N+]=[N-] (mixture of isomers)
IC50 (Procathepsin L (CTSL, Homo sapiens, UniProt P07711); enzyme activity, inhibitor): 0.13 µM

Nc1ncnc2c1ncn2[C@@H]1O[C@H](CO)[C@@H](O)[C@H]1O
IC50 (SLC2A9; transporter uptake, inhibitor, radiometric; oocytes): > 4000 µM

O=C(C=Cc1ccccc1)Nc1cc(-c2ccnc(N3CCC(O)CC3)c2)ccn1
Kd (Nuclear receptor subfamily 4immunitygroup A member 1 (NR4A1, Homo sapiens, UniProt P22736); binding, SPR): 0.121 µM

Nc1ncnc2c1ncn2[C@@H]1O[C@H](COP(=O)(O)CP(=O)(O)OP(=O)(O)O)[C@@H](O)[C@H]1O
Kd (P2X purinoceptor 1 (P2RX1, Homo sapiens, UniProt P51575); binding, radioligand): 0.043 µM

O=C1CCc2ccccc2O1
Ki (cah (Neisseria gonorrhoeae, UniProt Q50940); enzyme activity, inhibitor, stopped-flow): 25.8 µM

N=c1c[n+](N2CCOCC2)[n-]o1
IC50 (NAD-dependent protein deacetylase sirtuin-1 (SIRT1, Homo sapiens, UniProt Q96EB6); enzyme activity, inhibitor): 7 µM
